Results on 1 substance are retold here after ChEMBL document CHEMBL5576140, “Computational Design of Pore-Forming Peptides with Potent Antimicrobial and Anticancer Activities” (J Med Chem, 2024).

Active and inactive are the calls of the source. No cut-off for these calls is given here.

In general, IC50 refers to the concentration that inhibits the measured activity by half. Low values mean greater potency in that assay, high ones weaker potency in that assay.

Holding throughout (format): functional, cell-based
The test system of experiment [1] is HCT-116. The experiment in a line: pH-dependent anticancer activity against human HCT-116 cells in DMEM medium at 10 uM incubated for 1 hr. The essentials:
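Cells cultured in RPMI, DMEM or PBS, each adjusted to pH 8, 7 or 6, plus one unadjusted (~7.6). Peptide at 10 μM for only 1 h, to limit pH drift from CO₂-bicarbonate buffering. Cell viability read. Controls were melittin, ampicillin and PBS. Two independent repetitions; effects analysed by ANOVA.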

Experiment [2] concerns HCT-116. The experiment is described as follows: Anti-cancer activity against human HCT-116 cells incubated for 72 hrs by Cell Titer Glo assay. The conditions noted are these: HCT-116, 72 h. (In general: In ATP-based viability assays light output follows the ATP content of the culture.)
Experiment [3] is described as follows: Anti-cancer activity against human MEC-1 cells incubated for 24 hrs by WST assay. The conditions noted are these: MEC1, 24 h.

With H-KKKKLKKILKKLFQFINQLDNQLQDIKQNK-NH2, the outcome in the experiment with HCT-116 [1] was Active. The IC50 in the experiment with HCT-116 [2] was 1000 nM; in experiment [3], no more than 10000 nM.
